Experimental data pooled from the literature.
Each line is one published result; the experiments were not run side by side.
Target: Macrophage-stimulating protein receptor (MST1R, Homo sapiens, UniProt Q04912)

| SMILES | observed | action | technique | tested at | measurement | result |
| --- | --- | --- | --- | --- | --- | --- |
| O=C(NS(=O)(=O)c1ccc(NCC2CCOCC2)c([N+](=O)[O-])c1)c1ccc(N2CCN(Cc3ccc(C(F)(F)F)cc3-c3ccc(Cl)cc3)CC2)cc1Oc1cnc2[nH]ccc2c1 | cell-free assay | – | competition with immobilised ligand | 1 µM | remaining binding | 96% |
| O=C(Nc1cnn(-c2csc(C(=O)NC3COC3)c2)c1)Nc1ccccc1Cl | enzyme activity | inhibitor | – | 5 µM | remaining activity | 108% |
| N#CCCc1ccc2c(c1)-c1[nH]c3ccc([N+](=O)[O-])cc3c1CC(=O)N2 | cell-free assay | – | – | 0.5 µM | remaining signal | 107% |
| Cc1cnc(NC2CCOCC2)nc1-n1cnc(C(=O)NC(CN)c2cc(F)cc(Cl)c2)c1 (stereo not shown) | enzyme activity | inhibitor | radiometric | 1 µM | remaining activity | 107% |
| O=C(N1CCS(=O)(=O)CC1)N1C[C@H](c2ccc(OC(F)(F)F)cc2)C[C@H](c2nc(C3CC3)no2)C1 | cell-free assay | – | competition with immobilised ligand | 1 µM | remaining binding | 100% |
| Cc1[nH]c(/C=C2\C(=O)Nc3ccc(F)cc32)c(C)c1C(=O)N[C@H]1CCN(C(=O)N(C)C)C1 | enzyme activity | inhibitor | – | 0.1 µM | remaining activity | 93% |
| CNC(=O)c1cc(Oc2ccc(NC(=O)Nc3ccc(Cl)c(C(F)(F)F)c3)cc2)ccn1 | cell-free assay | – | – | 10 µM | inhibition | -5% |
| CC/C(=N\NC(=O)NCc1cccc(O)c1)c1ccc(O)c(C)c1O | enzyme activity | inhibitor | – | 0.1 µM | inhibition | -1.5% |
| COc1cc2ncnc(Nc3ccc(Oc4ccccc4)c(C)c3C)c2cc1OC | enzyme activity | inhibitor | – | 1 µM | inhibition | -3% |
| Nc1ncnc2occ(-c3ccc(NC(=O)Nc4cc(C(F)(F)F)ccc4F)cc3)c12 | cell-free assay | – | – | 20 µM | remaining signal | 7.4% |
| Cc1ccc(C(=O)Nc2ccc(CN3CCN(C)CC3)c(C(F)(F)F)c2)cc1C#Cc1cnc2cccnn12 | cell-free assay | – | – | 23.5 nM | remaining signal | 100% |
| CCCCNc1ncc2c(-c3ccc(F)cc3)nn(C[C@H]3CC[C@H](N)CC3)c2n1 | target engagement in cells | inhibitor | chemoproteomics | 20 mM | inhibition | -12.3% |
| Clc1ccc(Nc2nnc(Cc3ccncc3)c3ccccc23)cc1 | cell-free assay | – | – | 0.5 µM | remaining signal | 91.6% |
| CCc1ccccc1C(=O)Nc1n[nH]c2c(C)c(F)c(C3C(C#N)=C(C)N(C)C(C)=C3C#N)cc12 | cell-free assay | – | competition with immobilised ligand | 1 µM | remaining binding | 100% |
| COc1cccc2c(NCc3ccccc3)nc(-n3c(N)nc4ccccc43)nc12 | target engagement in cells | inhibitor | chemoproteomics | 20 mM | inhibition | -13.2% |
| O=C(Nc1cnn(-c2csc(C(=O)NC3COC3)c2)c1)Nc1c(F)cccc1Cl | enzyme activity | inhibitor | – | 5 µM | remaining activity | 100% |
| O=C1CCc2cc(Nc3cc(OC4CCOCC4)c([N+](=O)[O-])cc3Cl)ccc2N1 | cell-free assay | – | competition with immobilised ligand | 1 µM | remaining binding | 100% |
| CCN(CC)CCNC(=O)c1c(C)[nH]c(/C=C2\C(=O)Nc3ccc(F)cc32)c1C | enzyme activity | inhibitor | – | 1 µM | remaining activity | 138% |
| CC(C)(O)[C@H]1CC[C@H](Nc2ccc3ncc(-c4cccc(C(F)(F)F)c4)n3n2)CC1 | enzyme activity | inhibitor | – | 1 µM | remaining activity | 101% |
| Oc1cccc(-c2nc(N3CCOCC3)c3oc4ncccc4c3n2)c1 | cell-free assay | – | – | 0.5 µM | remaining signal | 94.3% |
| Cc1cc(-n2nc(Cc3cc(F)cc(C(F)(F)F)c3)nc2C)ccc1C(N)=O | cell-free assay | – | competition with immobilised ligand | 1 µM | remaining binding | 100% |
| Cc1ccc(Nc2nccc(N(C)c3ccc4c(C)n(C)nc4c3)n2)cc1S(N)(=O)=O | cell-free assay | – | – | 0.3 µM | inhibition | -3% |
| CO[C@H]1CC[C@H](CNc2ccc(S(=O)(=O)NC(=O)c3ccc(N4CCN(CC5=C(c6ccc(Cl)cc6)CC(C)(C)CC5)CC4)cc3Oc3cnc4[nH]ccc4c3)cc2[N+](=O)[O-])CC1 | cell-free assay | – | competition with immobilised ligand | 1 µM | remaining binding | 92% |
| CNC(=O)c1cc2c(Oc3ccc(NC(=O)C4(C(=O)Nc5ccc(F)cc5)CC4)cc3)ccnc2cc1OC | enzyme activity | inhibitor | radiometric | 1 µM | inhibition | 90% |
| CCCCN(CCCC)C(=O)CN1C[C@@H](c2cc(OC)c3c(c2)OCO3)[C@H](C(=O)O)[C@H]1CC(C)(C)CCC | cell-free assay | – | competition with immobilised ligand | 1 µM | remaining binding | 100% |
| CCN(CC)CCNC(=O)c1c(C)[nH]c(/C=C2\C(=O)Nc3ccc(F)cc32)c1C | cell-free assay | – | – | 0.3 µM | inhibition | -3% |
| Cn1nc(C(F)(F)F)cc1-c1cnc(N2CCc3cc(S(=O)(=O)Nc4c(F)cc(Cl)cc4F)cc(N4CCCC4=O)c32)nc1 | cell-free assay | – | competition with immobilised ligand | 1 µM | remaining binding | 100% |
| CC(C)(C)c1nc(-c2cccc(NS(=O)(=O)c3c(F)cccc3F)c2F)c(-c2ccnc(N)n2)s1 | enzyme activity | inhibitor | radiometric | 1 µM | remaining activity | 104% |
